The values that follow come from ChEMBL document CHEMBL4152346, “Sulfonamido-2-arylbenzoxazole GroEL/ES Inhibitors as Potent Antibacterials against Methicillin-Resistant Staphylococcus aureus (MRSA)” (J Med Chem, 2018).

Calls of active or inactive are those of the source.

Data set [1] concerns Staphylococcus aureus. The data set can be described thus: Antibacterial activity against multidrug resistant Staphylococcus aureus ATCC BAA-44 after 6 to 8 hrs. Format: functional, organism-based.
A short description of data set [2]: Binding affinity to Escherichia coli GroEL expressed in Escherichia coli DH5alpha by ITC assay. In outline: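 ITC at 20°C: 400 µM GroEL (monomer) in syringe titrated into 50 µM compound in cell, matched buffer 20 mM HEPES pH 7.4, 50 mM KCl, 10 mM MgCl₂, 1% DMSO; 0.4 µL first injection discarded, then 2.0 µL injections at 3-min intervals, 600 rpm. Single-site fit gave Kd, n, ΔH, ΔS; five or six replicates.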

Data set [3] concerns Staphylococcus aureus. The data set can be described thus: Antibacterial activity against multidrug resistant Staphylococcus aureus ATCC BAA-44 at >100 uM passaged for 12 days in fresh liquid media supplemented with compound. Format: functional, organism-based.
Data set [4] deals with T1, E. coli GroEL/ES (Escherichia coli, UniProt P0A6F5). Description: Inhibition of Escherichia coli GroEL expressed in Escherichia coli DH5alpha/Escherichia coli GroES expressed in Escherichia coli BL21 (DE3) assessed as reduction in GroEL/GroES-mediated denatured rhodanese refolding by measuring rhodanese enzyme activity after 45 mins by spectrometric analysis. The method in brief:
(§1)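 Coupled refolding assay: denatured rhodanese or MDH refolded by GroEL/ES (50 nM GroEL tetradecamer, 700 nM subunits), read-out via enzymatic activity of refolded substrate; counter-screened against native enzyme activity. IC₅₀ as back-calculated mean of log-transformed replicate values.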

For data set [5], the target named is T1, E. coli GroEL/ES. Description: Inhibition of Escherichia coli GroEL expressed in Escherichia coliDH5alpha/Escherichia coli GroES expressed in Escherichia coli BL21 (DE3) assessed as reduction in GroEL/GroES-mediated denatured MDH refolding by measuring MDH enzyme activity using sodium mesoxalate as substrate after 20 to 40 mins by spectrometric analysis. The method in brief:
as §1

The nature of data set [6]: Inhibition of refolded MDH (unknown origin) preincubated with Escherichia coli GroEL/GroES for 45 mins using sodium mesoxalate as substrate by spectrometric analysis. More on the design: species or system Homo sapiens. In outline:
(§2)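 Chaperonin-mediated refolding of denatured MDH, coupled to MDH enzymatic activity as the reporter. Human HSP60/10 (HSP60 without its 26-residue mitochondrial signal peptide) or E. coli GroEL/ES was used, with GroEL tetradecamer at 50 nM (700 nM subunits) during the refolding cycle. IC50s from replicate dose-response curves were averaged as logs after ROUT outlier removal.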

Data set [7] relates to Acinetobacter baumannii. Description: Antibacterial activity against Acinetobacter baumannii ATCC 19606 after 24 hrs. Format: functional, organism-based. The settings on record: for Activity: ATCC 19606 = CIP 70.34 = JCM 6841. In outline: (§3)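 Stagnant liquid-culture proliferation assay at 37°C in broth cation-adjusted with 25 mg/L Ca²⁺ and 12.5 mg/L Mg²⁺, with compounds stamped into the wells. […] OD600 turbidity was read at 6–8 h (K. pneumoniae, E. cloacae, P. aeruginosa) or 24 h (A. baumannii). EC50 came from non-linear regression, averaged in log form over replicates.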

Data set [8] can be described thus: Cytotoxicity against human THLE3 cells after 48 hrs by Alamar blue assay. The format is cell-based. In outline: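 THLE-3 cells, grown in BEBM with the BEGM kit and 10% FBS, were seeded at 1,500 cells/well and allowed 24 h at 37°C, 5% CO2. Compounds were then added at 100 µM to 46 nM final (3-fold steps, 0.1% DMSO) for 48 h. […] CC50 is the log-average of at least triplicate runs.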
(In general: Resazurin is reduced to fluorescent resorufin, in cell work by metabolically active cells.)

In data set [9] the test system is Klebsiella pneumoniae. The data set can be described thus: Antibacterial activity against Klebsiella pneumoniae ATCC 13883 after 6 to 8 hrs. The format is functional, organism-based. The method in brief: as §3
Data set [10] has as its system Pseudomonas aeruginosa. Description: Antibacterial activity against Pseudomonas aeruginosa ATCC 10145 after 6 to 8 hrs. Format: functional, organism-based. In outline: as §3
In data set [11] the test system is Enterobacter cloacae. The data set can be described thus: Antibacterial activity against Enterobacter cloacae subsp. cloacae ATCC 13047 after 6 to 8 hrs. The format is functional, organism-based. The method in brief:
as §3

In data set [12] the target is T2, Thiosulfate sulfurtransferase (Homo sapiens, UniProt Q16762).
T2 sequence (Q16762 whole entry): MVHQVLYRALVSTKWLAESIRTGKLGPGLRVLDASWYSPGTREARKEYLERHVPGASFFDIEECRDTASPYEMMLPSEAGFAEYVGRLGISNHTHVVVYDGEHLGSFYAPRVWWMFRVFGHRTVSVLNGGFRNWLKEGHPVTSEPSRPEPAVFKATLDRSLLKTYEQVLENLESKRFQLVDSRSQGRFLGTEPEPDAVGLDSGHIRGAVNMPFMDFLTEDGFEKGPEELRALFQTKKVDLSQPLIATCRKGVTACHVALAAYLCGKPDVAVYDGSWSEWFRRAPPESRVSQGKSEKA
The data set can be described thus: Inhibition of refolded rhodanese (unknown origin) preincubated with Escherichia coli GroEL/GroES for 60 mins by measuring […] after 20 to 40 mins by spectrometric analysis.

Data set [13] addresses HSP60/HSP10 (Homo sapiens, UniProt P10809). The data set can be described thus: Inhibition of human N-terminal octa-His-tagged HSP60 expressed in Escherichia coli Rosetta(DE3) pLysS/human HSP10 expressed in Escherichia coli Rosetta(DE3) assessed as reduction in HSP60/HSP10-mediated denatured MDH refolding by measuring MDH enzyme activity using sodium mesoxalate as substrate after 40 to 60 mins by spectrometric analysis. In outline: as §2

Data set [14] in a line: Selectivity index, ratio of CC50 for human THLE3 cells to EC50 for multidrug resistant Staphylococcus aureus ATCC BAA-44. The format is toxicity. The settings on record: read-out: Ratio CC50/EC50.
Data set [15] concerns Staphylococcus aureus. Description: Antibacterial activity against multidrug resistant Staphylococcus aureus ATCC BAA-44 at >100 uM passaged for 12 days in fresh liquid media supplemented with compound followed by re-culturing for 24 hrs on agar and another 24 hrs in liquid medium. The format is functional, organism-based. In outline: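 After 12-day serial passage under compound, resistant culture regrown without inhibitor 24 h on agar then 24 h in liquid medium, then retested for growth inhibition; % growth inhibition averaged (±SD) from 4 replicates.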

Sequence of HSP60/HSP10 (P10809 whole entry): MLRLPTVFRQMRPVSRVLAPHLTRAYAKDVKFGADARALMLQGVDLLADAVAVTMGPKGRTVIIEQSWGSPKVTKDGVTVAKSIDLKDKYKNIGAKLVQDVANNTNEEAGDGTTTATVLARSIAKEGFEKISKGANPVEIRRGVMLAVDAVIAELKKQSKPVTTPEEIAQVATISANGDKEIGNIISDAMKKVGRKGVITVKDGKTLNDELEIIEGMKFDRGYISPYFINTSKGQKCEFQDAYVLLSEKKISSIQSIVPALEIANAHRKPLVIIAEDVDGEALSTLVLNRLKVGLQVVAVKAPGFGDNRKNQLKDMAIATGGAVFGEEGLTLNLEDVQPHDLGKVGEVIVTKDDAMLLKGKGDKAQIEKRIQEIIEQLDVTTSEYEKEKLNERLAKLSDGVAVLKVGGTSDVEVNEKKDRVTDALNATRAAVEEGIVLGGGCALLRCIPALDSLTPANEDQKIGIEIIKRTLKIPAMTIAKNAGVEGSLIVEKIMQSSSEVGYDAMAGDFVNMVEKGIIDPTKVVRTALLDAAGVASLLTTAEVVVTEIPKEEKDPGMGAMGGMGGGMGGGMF
Sequence of HSP60/HSP10 (P61604 whole entry, further chain): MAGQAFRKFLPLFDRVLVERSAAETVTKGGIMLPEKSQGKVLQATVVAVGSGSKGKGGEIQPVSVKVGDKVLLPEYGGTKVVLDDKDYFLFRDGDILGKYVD
T1 sequence (P0A6F5 whole entry, looked up): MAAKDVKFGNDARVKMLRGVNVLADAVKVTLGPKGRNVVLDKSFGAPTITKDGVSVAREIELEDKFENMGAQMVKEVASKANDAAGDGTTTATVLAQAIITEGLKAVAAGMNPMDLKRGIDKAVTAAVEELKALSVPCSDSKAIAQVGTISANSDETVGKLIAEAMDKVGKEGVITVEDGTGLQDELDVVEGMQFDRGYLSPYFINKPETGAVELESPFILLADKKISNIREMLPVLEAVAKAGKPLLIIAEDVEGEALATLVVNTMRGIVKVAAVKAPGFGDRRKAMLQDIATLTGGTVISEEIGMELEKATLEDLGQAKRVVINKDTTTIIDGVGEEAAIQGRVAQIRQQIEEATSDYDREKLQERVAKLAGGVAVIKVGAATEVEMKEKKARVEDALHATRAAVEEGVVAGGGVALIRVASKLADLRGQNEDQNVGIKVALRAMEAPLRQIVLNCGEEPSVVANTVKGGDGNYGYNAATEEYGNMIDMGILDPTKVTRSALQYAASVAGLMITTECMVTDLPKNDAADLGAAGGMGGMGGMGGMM

As usually defined, the EC50 is the concentration that produces a half-maximal response. A higher EC50 goes with a less potent agent. What is called Kd is the constant that tells how readily two partners part at equilibrium. Low values mean a tighter complex, high ones a looser complex. Usually IC50 stands for the concentration that gives 50% inhibition. Take `NCc1ccc(S(=O)(=O)Nc2ccc(-c3nc4cc(NS(=O)(=O)c5ccc(Cl)s5)ccc4o3)cc2)cc1`: in data set [1], the EC50 worked out at 19 µM. In data set [2], the Kd is 0.036 µM. The outcome in [3] was Active. In addition, the IC50 in [4] worked out at 3.2 µM; in data set [5], 1.3 µM.

In general, CC50 refers to the concentration at which the toxic effect on the cells reaches its halfway point. On to `O=S(=O)(Nc1ccc(-c2nc3cc(NS(=O)(=O)c4ccc(Cl)cc4)ccc3o2)cc1)c1ccc(Cl)cc1`, for which the IC50 is more than 63 µM in data set [6] and more than 100 µM in data set [12]. Further, a half-maximal response in data set [1] (EC50) required 3.5 µM. The outcome in data set [7], in data set [9], in data set [10] and in data set [11] was inactive. The molecule further gave a CC50 at 48 h in data set [8] of 18 µM.

Consider `O=S(=O)(Nc1ccc(-c2nc3cc(NS(=O)(=O)c4ccc(Cl)s4)ccc3o2)cc1)c1ccc(Cl)c(C(F)(F)F)c1`, for which the IC50 in [6] was more than 63 µM; in data set [13], 6.1 µM; in [12] it was more than 100 µM. Also, the concentration giving a half-maximal response (EC50) in [1] was 2 µM; in data set [7] (ATCC 19606 = CIP 70.34 = JCM 6841, 24 h), 37 µM. Further, the cytotoxic concentration (CC50) at 48 h in [8] is 22 µM.

In the case of `O=[N+]([O-])c1cc(S(=O)(=O)Nc2ccc(-c3nc4cc(NS(=O)(=O)c5ccc(Cl)s5)ccc4o3)cc2)ccc1Cl`, the selectivity ratio in data set [14] worked out at 10. Besides, the IC50 in data set [6] is 34 µM; in data set [13], 2.1 µM; in data set [4], 2 µM; in data set [5], 1.5 µM; in data set [12], 53 µM. The concentration giving a half-maximal response (EC50) in data set [1] was 1.7 µM. In data set [8], the CC50 at 48 h was determined as 17 µM. For the same molecule, the outcome in data set [15] was Active.

Take `NCc1ccc(S(=O)(=O)Nc2ccc3oc(-c4ccc(NS(=O)(=O)c5ccc(Cl)s5)cc4)nc3c2)cc1`: the Kd in [2] stood at 0.15 µM. In addition, the 50% inhibitory concentration (IC50) in data set [5] worked out at 3.1 µM.

Turning to `O=S(=O)(Nc1ccc2oc(-c3ccc(NS(=O)(=O)c4ccc(Cl)s4)cc3)nc2c1)c1ccc(Cl)c(Cl)c1`, the selectivity ratio in data set [14] was found to be 46. Also, the IC50 in data set [6] is more than 63 µM; in data set [13], 4.7 µM; in data set [4] it was 6.4 µM; in [5], 5.1 µM; in data set [12], more than 100 µM. The concentration giving a half-maximal response (EC50) in data set [1] was found to be 0.53 µM. In addition, in [8], the CC50 at 48 h amounted to 24 µM.

Consider `O=S(=O)(Nc1ccc(-c2nc3cc(NS(=O)(=O)c4ccc(Cl)s4)ccc3o2)cc1)c1cccc(C(F)(F)F)c1`, for which the results for the IC50 in data set [6] and in data set [12] were more than 63 µM and more than 100 µM, respectively. Moreover, a half-maximal response in data set [1] (EC50) required 2.3 µM. The molecule also returned a cytotoxic concentration (CC50) at 48 h in data set [8] of 27 µM.

Take `O=[N+]([O-])c1cc(S(=O)(=O)Nc2ccc3oc(-c4ccc(NS(=O)(=O)c5ccc(Cl)s5)cc4)nc3c2)ccc1Cl`: the IC50 was 37 µM in data set [6], 1 µM in [13], 1 µM in data set [4] and more than 100 µM in data set [12]. In addition, the EC50 in [1] amounted to 0.97 µM. Moreover, the CC50 at 48 h in [8] was determined as 11 µM.

On to `O=S(=O)(Nc1ccc2oc(-c3ccc(NS(=O)(=O)c4ccc(Cl)s4)cc3)nc2c1)c1ccc(Cl)c(C(F)(F)F)c1`, for which the IC50 in data set [6] was 40 µM; in data set [13], 2.4 µM; in data set [12], more than 100 µM. In addition, the concentration giving a half-maximal response (EC50) in data set [1] amounted to 2.2 µM. For the same molecule, the cytotoxic concentration (CC50) at 48 h in data set [8] is 27 µM.

Take `O=S(=O)(Nc1ccc2oc(-c3ccc(NS(=O)(=O)c4ccc(Cl)s4)cc3)nc2c1)c1cccc(C(F)(F)F)c1`: the IC50 in data set [6] is 43 µM; in data set [13], 5 µM; in data set [5], 6.7 µM; in data set [12], more than 100 µM. Also, in data set [1], it took 1.1 µM to reach a half-maximal effect (EC50). This molecule also returned a CC50 at 48 h in [8] of 36 µM.

For the molecule `O=[N+]([O-])c1ccc(S(=O)(=O)Nc2ccc(-c3nc4cc(NS(=O)(=O)c5ccc([N+](=O)[O-])cc5)ccc4o3)cc2)cc1`, the figures for the IC50 in [6], in data set [13] and in data set [12] were more than 63 µM, 51 µM and more than 100 µM, respectively. For the same molecule, in data set [1], the EC50 is 7.3 µM. The result in data set [7], in [9], in [10] and in data set [11] was inactive. In addition, the CC50 at 48 h in [8] came out at 47 µM.

Turning to `O=S(=O)(Nc1ccc(-c2nc3cc(NS(=O)(=O)c4cccc(C(F)(F)F)c4)ccc3o2)cc1)c1cccc(C(F)(F)F)c1`, the values for the IC50 in [6], in data set [13] and in [12] were more than 63 µM, 58 µM and more than 100 µM, respectively. In data set [1], this molecule registered an EC50 of 2 µM. Also, the result in data set [7], in data set [9], in data set [10] and in [11] was inactive. Moreover, the CC50 at 48 h in data set [8] is 24 µM.

Take `O=S(=O)(Nc1ccc2oc(-c3ccc(NS(=O)(=O)c4cccc5nonc45)cc3)nc2c1)c1ccc(Cl)s1`: the half-inhibitory concentration (IC50) is more than 63 µM in data set [6], 11 µM in data set [13] and 72 µM in [12]. Moreover, the midpoint of the response in data set [1], the EC50, lay at 4.5 µM. It took 69 µM to reach half-maximal cytotoxicity in data set [8] (CC50 at 48 h).

Take `O=S(=O)(Nc1ccc(-c2nc3cc(NS(=O)(=O)c4ccc(Cl)s4)ccc3o2)cc1)c1ccc(Cl)s1`: the IC50 in data set [6] was 52 µM; in data set [13], 5.9 µM; in data set [12] it was more than 100 µM. The molecule also came in with a concentration giving a half-maximal response (EC50) in [1] of 4.6 µM. The molecule also had a CC50 at 48 h in data set [8] of 49 µM.
